Reference: ChEMBL document CHEMBL1240421, “Synthesis and evaluation of graveoline and graveolinine derivatives with potent anti-angiogenesis activities” (Eur J Med Chem, 2010)
Activity calls are given as the source filed them. The rule behind the calls is not given here.

system: HUVEC; assay: Cytotoxicity against HUVEC cells after 48 hrs by MTT assay; type: cell-based; conditions: Homo sapiens
Procedure, shortened: (§1)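 Cells seeded at 5000 per well, exposed to a range of concentrations. MTT step, then 4 h further incubation. Formazan dissolved in DMSO, OD read at 490 nm. Triplicate wells; IC50 taken from curves of mean OD versus concentration.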

Row | Compound | IC50 [µM]
1 | Cc1ccc(-c2cc(NCCO)c3ccccc3n2)cc1 | 73.7
2 | Cc1ccc(-c2cc(NCCCO)c3ccccc3n2)cc1 | 63.5
3 | COc1ccc(-c2cc(NCCO)c3ccccc3n2)cc1 | 74.1
4 | Clc1cc(-c2ccc(CNCCCN3CCOCC3)cc2)nc2ccccc12 | 22.4
5 | COc1ccc(Nc2cc(-c3ccc(C)cc3)nc3ccccc23)cc1 | 14.3
6 | Cc1ccc(-c2cc(Cl)c3ccccc3n2)cc1 | > 100
7 | Cc1ccc(-c2cc(NCCN(C)C)c3ccccc3n2)cc1 | 30.3
8 | COc1cc(-c2ccc(CO)cc2)nc2ccccc12 | > 100
9 | c1ccc2c(NCCCN3CCOCC3)cc(-c3ccc(CNCCCN4CCOCC4)cc3)nc2c1 | 56.5
10 | COc1cc(-c2ccc(C)cc2)nc2ccccc12 | > 100
11 | Cc1ccc(-c2cc(=O)c3ccccc3n2C)cc1 | > 100
12 | CN(C)CCCNCc1ccc(-c2cc(=O)c3ccccc3n2C)cc1 | 99.7
13 | COc1ccc(-c2cc(Cl)c3ccccc3n2)cc1 | > 100
14 | COc1cc(-c2ccc(COC(=O)c3cccs3)cc2)nc2ccccc12 | > 100
15 | COc1ccc(-c2cc(NCCCO)c3ccccc3n2)cc1 | 47.6
16 | Cc1ccc(-c2cc(NCCCN3CCOCC3)c3ccccc3n2)cc1 | 45.2

species: Gallus gallus; assay: Antiangiogenic activity in fertilized chicken eggs at 30 ug/10 uL after 48 hrs by CAM assay; type: functional; conditions: Egg
Procedure, shortened: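 Test agent applied to the chick CAM at 30 µg/10 µL, 10 eggs per treatment; 0.9% NaCl as negative control, thalidomide as positive control. After 48 h, CAMs fixed in 4% paraformaldehyde, vessels counted in three random microscope fields around the filter disc.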

Row | Compound | Activity
17 | Cc1ccc(-c2cc(NCCO)c3ccccc3n2)cc1 | Active
18 | Cc1ccc(-c2cc(NCCCO)c3ccccc3n2)cc1 | Active
19 | COc1ccc(Nc2cc(-c3ccc(C)cc3)nc3ccccc23)cc1 | Active
20 | Cc1ccc(-c2cc(NCCN(C)C)c3ccccc3n2)cc1 | Active
21 | Cc1ccc(-c2cc(NCCCN3CCOCC3)c3ccccc3n2)cc1 | Active

system: HUVEC; assay: Inhibition of migration of HUVEC cellss at 15 to 30 uM; type: functional, Homo sapiens; conditions: not given
Procedure, shortened: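 Scratch-wound assay: HUVEC plated at 20 000 cells per well, monolayer scraped with a rubber policeman, then incubated 24 h with or without compound. Two random pictures per wound; migration area measured. Triplicate measurements, at least three experiments.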

Row | Compound | inhibition (INH) [%]
22 | c1ccc2c(NCCCN3CCOCC3)cc(-c3ccc(CNCCCN4CCOCC4)cc3)nc2c1 | 49.2

system: HUVEC; assay: Inhibition of HUVEC cell adhesion to collagen at 15 uM after 1 hr; type: functional, cell-based; conditions: Homo sapiens
Procedure, shortened: (§2)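 Wells coated overnight at room temperature with rat tail tendon type I collagen in PBS, blocked with 0.2% BSA for 2 h at 37 °C. HUVEC resuspended in DMEM and added at 10⁴ cells/ml with compound, incubated 1 or 3 h at 37 °C. After washing, attached cells stained with 0.2% crystal violet and solubilized in 2% SDS; OD at 570 nm. Triplicate wells, three independent experiments.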

Row | Compound | IC50 [µM]
23 | c1ccc2c(NCCCN3CCOCC3)cc(-c3ccc(CNCCCN4CCOCC4)cc3)nc2c1 | > 100

system: not listed separately; assay: Cytotoxicity against human GLC82 cells after 48 hrs by MTT assay; type: functional, cell-based; conditions: GLC82, 48 h; procedure, shortened: as §1

Row | Compound | IC50 [µM]
24 | Cc1ccc(-c2cc(NCCO)c3ccccc3n2)cc1 | 61.1
25 | Cc1ccc(-c2cc(NCCCO)c3ccccc3n2)cc1 | 60.3
26 | COc1ccc(-c2cc(NCCO)c3ccccc3n2)cc1 | 56.2
27 | Clc1cc(-c2ccc(CNCCCN3CCOCC3)cc2)nc2ccccc12 | 30.6
28 | COc1ccc(Nc2cc(-c3ccc(C)cc3)nc3ccccc23)cc1 | 34.2
29 | Cc1ccc(-c2cc(Cl)c3ccccc3n2)cc1 | > 100
30 | Cc1ccc(-c2cc(NCCN(C)C)c3ccccc3n2)cc1 | 20.6
31 | COc1cc(-c2ccc(CO)cc2)nc2ccccc12 | > 100
32 | c1ccc2c(NCCCN3CCOCC3)cc(-c3ccc(CNCCCN4CCOCC4)cc3)nc2c1 | 34.4
33 | COc1cc(-c2ccc(C)cc2)nc2ccccc12 | > 100
34 | Cc1ccc(-c2cc(=O)c3ccccc3n2C)cc1 | > 100
35 | CN(C)CCCNCc1ccc(-c2cc(=O)c3ccccc3n2C)cc1 | > 100
36 | COc1ccc(-c2cc(Cl)c3ccccc3n2)cc1 | > 100
37 | COc1cc(-c2ccc(COC(=O)c3cccs3)cc2)nc2ccccc12 | > 100
38 | COc1ccc(-c2cc(NCCCO)c3ccccc3n2)cc1 | 40.9
39 | Cc1ccc(-c2cc(NCCCN3CCOCC3)c3ccccc3n2)cc1 | 49.5

system: HUVEC; assay: Inhibition of HUVEC cell adhesion to collagen at 15 uM after 3 hrs; type: functional; conditions: Homo sapiens; procedure, shortened: as §2

Row | Compound | inhibition at 15 µM [%]
40 | c1ccc2c(NCCCN3CCOCC3)cc(-c3ccc(CNCCCN4CCOCC4)cc3)nc2c1 | 46.2

system: NCI-H460; assay: Cytotoxicity against human NCI-H460 cells after 48 hrs by MTT assay; type: functional, cell-based; conditions: NCI-H460, 48 h; procedure, shortened: as §1

Row | Compound | IC50 [µM]
41 | Cc1ccc(-c2cc(NCCO)c3ccccc3n2)cc1 | 53.7
42 | Cc1ccc(-c2cc(NCCCO)c3ccccc3n2)cc1 | 48.1
43 | COc1ccc(-c2cc(NCCO)c3ccccc3n2)cc1 | 38.3
44 | Clc1cc(-c2ccc(CNCCCN3CCOCC3)cc2)nc2ccccc12 | 21.1
45 | COc1ccc(Nc2cc(-c3ccc(C)cc3)nc3ccccc23)cc1 | 24.2
46 | Cc1ccc(-c2cc(Cl)c3ccccc3n2)cc1 | > 100
47 | Cc1ccc(-c2cc(NCCN(C)C)c3ccccc3n2)cc1 | 6.1
48 | COc1cc(-c2ccc(CO)cc2)nc2ccccc12 | > 100
49 | c1ccc2c(NCCCN3CCOCC3)cc(-c3ccc(CNCCCN4CCOCC4)cc3)nc2c1 | 42.3
50 | COc1cc(-c2ccc(C)cc2)nc2ccccc12 | > 100
51 | Cc1ccc(-c2cc(=O)c3ccccc3n2C)cc1 | > 100
52 | CN(C)CCCNCc1ccc(-c2cc(=O)c3ccccc3n2C)cc1 | > 100
53 | COc1ccc(-c2cc(Cl)c3ccccc3n2)cc1 | > 100
54 | COc1cc(-c2ccc(COC(=O)c3cccs3)cc2)nc2ccccc12 | > 100
55 | COc1ccc(-c2cc(NCCCO)c3ccccc3n2)cc1 | 24
56 | Cc1ccc(-c2cc(NCCCN3CCOCC3)c3ccccc3n2)cc1 | 11.5

system: HUVEC; assay: Inhibition of HUVEC cell adhesion to collagen at 30 uM after 1 hr; type: functional; conditions: Homo sapiens; procedure, shortened: as §2

Row | Compound | inhibition at 30 µM [%]
57 | c1ccc2c(NCCCN3CCOCC3)cc(-c3ccc(CNCCCN4CCOCC4)cc3)nc2c1 | 15.8

system: HUVEC; assay: Inhibition of HUVEC cell adhesion to collagen at 15 uM; conditions: Homo sapiens

Row | Compound | inhibition at 15 µM [%]
58 | Cc1ccc(-c2cc(NCCO)c3ccccc3n2)cc1 | 38.3
59 | Cc1ccc(-c2cc(NCCCO)c3ccccc3n2)cc1 | 44.2
60 | COc1ccc(-c2cc(NCCO)c3ccccc3n2)cc1 | 54.1
61 | Clc1cc(-c2ccc(CNCCCN3CCOCC3)cc2)nc2ccccc12 | 67.8
62 | COc1ccc(Nc2cc(-c3ccc(C)cc3)nc3ccccc23)cc1 | 42.4
63 | Cc1ccc(-c2cc(Cl)c3ccccc3n2)cc1 | 39
64 | Cc1ccc(-c2cc(NCCN(C)C)c3ccccc3n2)cc1 | 52.2
65 | COc1cc(-c2ccc(CO)cc2)nc2ccccc12 | 27.5
66 | COc1cc(-c2ccc(C)cc2)nc2ccccc12 | 35.4
67 | Cc1ccc(-c2cc(=O)c3ccccc3n2C)cc1 | 30.3
68 | CN(C)CCCNCc1ccc(-c2cc(=O)c3ccccc3n2C)cc1 | 31.9
69 | COc1ccc(-c2cc(Cl)c3ccccc3n2)cc1 | 52.6
70 | COc1cc(-c2ccc(COC(=O)c3cccs3)cc2)nc2ccccc12 | 37.4
71 | COc1ccc(-c2cc(NCCCO)c3ccccc3n2)cc1 | 45.3
72 | Cc1ccc(-c2cc(NCCCN3CCOCC3)c3ccccc3n2)cc1 | 47.2

system: HUVEC; assay: Inhibition of HUVEC cell adhesion to collagen at 30 uM after 3 hrs; conditions: not given

Row | Compound | inhibition (INH) [%]
73 | Cc1ccc(-c2cc(NCCO)c3ccccc3n2)cc1 | 40
74 | Cc1ccc(-c2cc(NCCCO)c3ccccc3n2)cc1 | 33.8
75 | COc1ccc(-c2cc(NCCO)c3ccccc3n2)cc1 | 54.9
76 | Clc1cc(-c2ccc(CNCCCN3CCOCC3)cc2)nc2ccccc12 | 72.3
77 | COc1ccc(Nc2cc(-c3ccc(C)cc3)nc3ccccc23)cc1 | 48.1
78 | Cc1ccc(-c2cc(Cl)c3ccccc3n2)cc1 | 35.2
79 | Cc1ccc(-c2cc(NCCN(C)C)c3ccccc3n2)cc1 | 48.2
80 | COc1cc(-c2ccc(CO)cc2)nc2ccccc12 | 19.4
81 | COc1cc(-c2ccc(C)cc2)nc2ccccc12 | 20.3
82 | Cc1ccc(-c2cc(=O)c3ccccc3n2C)cc1 | 8.1
83 | CN(C)CCCNCc1ccc(-c2cc(=O)c3ccccc3n2C)cc1 | 42
84 | COc1ccc(-c2cc(Cl)c3ccccc3n2)cc1 | 48.2
85 | COc1cc(-c2ccc(COC(=O)c3cccs3)cc2)nc2ccccc12 | 27.4
86 | COc1ccc(-c2cc(NCCCO)c3ccccc3n2)cc1 | 56.4
87 | Cc1ccc(-c2cc(NCCCN3CCOCC3)c3ccccc3n2)cc1 | 49.2
